Peptide text beside a SMILES is read from it.
Columns and labels:
[1] = molecular target: T1, RAC-alpha serine/threonine-protein kinase (Homo sapiens, UniProt P31749); test: Inhibition of PKB by radioactive kinase assay
How it was run: (§1)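 PKB/Akt enzyme HisAPHPKBEEEFlag, partly purified in one step on Ni-NTA agarose. The radioactive kinase reaction contains 50 mM Hepes pH 7.4, 0.1 mM EGTA, 0.1% 2-mercaptoethanol, 10 mM magnesium acetate, 3 uM RPRTSSF peptide substrate, 10 uM [γ32P]ATP and 0.005 units enzyme. Inhibition is given as percent reduction of activity against a no-inhibitor control. IC50 values, with 95% confidence ranges, come from curve fitting.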

[2] = molecular target: T1, RAC-alpha serine/threonine-protein kinase; test: Inhibition of PKB at 50 uM by radioactive kinase assay relative to control; how it was run: as §1
[3] = molecular target: T1, RAC-alpha serine/threonine-protein kinase; test: Inhibition of PKB at 5 uM by radioactive kinase assay relative to control; how it was run: as §1
[4] = molecular target: T1, RAC-alpha serine/threonine-protein kinase; test: Inhibition of PKB at 20 uM by radioactive kinase assay relative to control; how it was run: as §1
[5] = Stability in presence of trypsin and chymotrypsin assessed as peptide degradation at 1 mM after 2 hrs by HPLC; format: ADME; details: isolated protein, 1000 µM
How it was run: (§2)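 Peptide at 1 mM in 200 mM NH4HCO3, pH 8, is mixed with porcine pancreatic trypsin plus chymotrypsin (2.5 mg/ml solution) and incubated at 37 °C. Samples are taken every 30 min and quenched with 2% TFA/30% acetonitrile in water. Degradation is followed by HPLC and MALDI-TOF MS.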

[6] = molecular target: T1, RAC-alpha serine/threonine-protein kinase; test: Inhibition of PKB at 100 uM by radioactive kinase assay relative to control; how it was run: as §1
[7] = Stability in presence of trypsin and chymotrypsin assessed as peptide degradation at 1 mM after 30 mins by HPLC; format: ADME; details: read-out: Activity; how it was run: as §2
[8] = Stability in presence of trypsin and chymotrypsin assessed as peptide degradation at 1 mM within 90 mins by HPLC; format: ADME; details: isolated protein, 1.5 h, 1000 µM; how it was run: as §2
[9] = Stability in presence of trypsin and chymotrypsin assessed as peptide degradation at 1 mM within 30 mins by HPLC; format: ADME; details: isolated protein, 0.5 h, 1000 µM; how it was run: as §2

T1 sequence (P31749 whole entry): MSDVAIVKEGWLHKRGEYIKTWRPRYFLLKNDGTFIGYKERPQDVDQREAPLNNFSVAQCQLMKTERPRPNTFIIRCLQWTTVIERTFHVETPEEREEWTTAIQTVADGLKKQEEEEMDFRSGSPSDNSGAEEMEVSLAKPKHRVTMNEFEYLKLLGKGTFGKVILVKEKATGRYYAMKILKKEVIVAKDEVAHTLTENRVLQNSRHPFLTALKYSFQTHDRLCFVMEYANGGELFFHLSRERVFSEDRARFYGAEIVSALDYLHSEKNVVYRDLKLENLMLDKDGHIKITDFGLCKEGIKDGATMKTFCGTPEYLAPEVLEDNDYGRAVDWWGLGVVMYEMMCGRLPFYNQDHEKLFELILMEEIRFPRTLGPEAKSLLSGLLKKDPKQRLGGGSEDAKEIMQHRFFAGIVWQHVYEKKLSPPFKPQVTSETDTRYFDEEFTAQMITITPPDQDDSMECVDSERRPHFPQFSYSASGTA

IC50 [1] | inhibition [3] | inhibition [4] | SMILES | also measured
840 nM | – | – | CCC[C@H](NC(=O)[C@H](CCCN=C(N)N)NC(=O)[C@@H]1CCCN1C(=O)[C@H](CCCN=C(N)N)NC(=O)[C@@H](N)CCCN=C(N)N)C(=O)N[C@@H](Cc1ccc(O)cc1)C(=O)N[C@@H](CN)C(=O)N[C@@H](CCC(C)C)C(N)=O | –
400 nM | – | – | CCC[C@H](NC(=O)[C@H](CCCN=C(N)N)NC(=O)[C@@H]1CCCN1C(=O)[C@@H](N)CCCN=C(N)N)C(=O)N[C@@H](Cc1ccc(O)cc1)C(=O)N[C@H](CS)C(=O)N[C@@H](CCC(C)C)C(N)=O | –
– | – | 3% | CCC[C@H](NC(=O)[C@H](CCCNC(=N)N)NC(=O)[C@@H]1CCCN1C(=O)[C@H](CCCNC(=N)N)NC(=O)[C@H](N)CCCCN)C(=O)N[C@@H](Cc1ccc(O)cc1)C(=O)N[C@@H](CN)C(=O)N[C@@H](CCC(C)C)C(N)=O | –
– | – | 46% | CCC[C@H](NC(=O)[C@H](CCCNC(=N)N)NC(=O)[C@@H]1CCCN1C(=O)[C@H](CCCNC(=N)N)NC(=O)[C@H](CCCCN)NC(C)=O)C(=O)N[C@@H](Cc1ccc(O)cc1)C(=O)N[C@@H](CN)C(=O)N[C@@H](CCC(C)C)C(=O)O (HELM PEPTIDE1{[ac].K.R.P.R.[Nva].Y.[NC[C@H](N[*:1])C(=O)[*:2]].[CC(C)CC[C@H](N[*:1])C(=O)O]}$$$$V2.0) | –
– | 61% | 85% | CCC[C@H](NC(=O)[C@H](CCCNC(=N)N)NC(=O)[C@@H]1CCCN1C(=O)[C@H](CCCNC(=N)N)NC(=O)[C@H](CCCCN)NC(C)=O)C(=O)N[C@@H](Cc1ccc(O)cc1)C(=O)N[C@@H](CN)C(=O)N[C@@H](CCC(C)C)C(N)=O (HELM PEPTIDE1{[ac].K.R.P.R.[Nva].Y.[NC[C@H](N[*:1])C(=O)[*:2]].[CC(C)CC[C@H](N[*:1])C(=O)[*:2]].[am]}$$$$V2.0) | –
1170 nM | – | – | CCC[C@H](NC(=O)[C@H](CCCN=C(N)N)NC(=O)[C@@H]1CCCN1C(=O)[C@H](CCCN=C(N)N)NC(=O)[C@H](CCCN=C(N)N)NC(C)=O)C(=O)N[C@@H](Cc1ccc(O)cc1)C(=O)N[C@@H](CN)C(=O)N[C@@H](CCC(C)C)C(N)=O (HELM PEPTIDE1{[ac].R.R.P.R.[Nva].Y.[NC[C@H](N[*:1])C(=O)[*:2]].[CC(C)CC[C@H](N[*:1])C(=O)[*:2]].[am]}$$$$V2.0) | –
– | 83% | 94% | CCC[C@H](NC(=O)[C@H](CCCNC(=N)N)NC(=O)[C@@H]1CCCN1C(=O)[C@H](CCCNC(=N)N)NC(=O)[C@H](CCCNC(=N)N)NC(C)=O)C(=O)N[C@@H](Cc1ccc(O)cc1)C(=O)N[C@@H](CN)C(=O)N[C@@H](CCC(C)C)C(N)=O (HELM PEPTIDE1{[ac].R.R.P.R.[Nva].Y.[NC[C@H](N[*:1])C(=O)[*:2]].[CC(C)CC[C@H](N[*:1])C(=O)[*:2]].[am]}$$$$V2.0) | –

Further lines, the compound ahead of its results:

SMILES | IC50 [1] | inhibition [3] | inhibition [4] | also measured
CCC[C@H](NC(=O)[C@H](CCCNC(=N)N)NC(=O)[C@@H]1CCCN1C(=O)[C@@H](N)CCCNC(=N)N)C(=O)N[C@@H](Cc1ccc(O)cc1)C(=O)N[C@H](CS)C(=O)N[C@@H](CCC(C)C)C(N)=O | – | 95% | – | inhibition [2]: 95%
CCC[C@H](NC(=O)[C@H](CCCNC(=N)N)NC(=O)[C@@H]1CCCN1C(=O)[C@H](CCCNC(=N)N)NC(=O)[C@@H](N)CCCCN)C(=O)N[C@@H](Cc1ccc(O)cc1)C(=O)N[C@@H](CN)C(=O)N[C@@H](CCC(C)C)C(N)=O | – | 73% | 92% | –
CCC[C@H](NC(=O)[C@H](CCCNC(=N)N)NC(=O)[C@@H]1CCCN1C(=O)[C@H](CCCNC(=N)N)NC(=O)[C@@H](N)CCCNC(=N)N)C(=O)N[C@@H](Cc1ccc(O)cc1)C(=O)N[C@@H](CN)C(=O)N[C@@H](CCC(C)C)C(N)=O | – | 88% | 96% | –
CCC[C@H](NC(=O)[C@H](CCCNC(=N)N)NC(=O)[C@@H]1CCCN1C(=O)[C@H](CCCNC(=N)N)NC(=O)[C@H](N)CCCNC(=N)N)C(=O)N[C@@H](Cc1ccc(O)cc1)C(=O)N[C@@H](CN)C(=O)N[C@@H](CCC(C)C)C(=O)O | – | – | 69% | –
CCC[C@H](NC(=O)[C@H](CCCNC(=N)N)NC(=O)[C@@H]1CCCN1C(=O)[C@H](CCCNC(=N)N)NC(=O)[C@H](N)CCCNC(=N)N)C(=O)N[C@@H](Cc1ccc(O)cc1)C(=O)N[C@@H](CN)C(=O)N[C@@H](CCC(C)C)C(N)=O | – | – | 40% | –
CCC[C@H](NC(=O)[C@H](CCCNC(=N)N)NC(=O)[C@@H]1CCCN1C(=O)[C@@H](N)CCCNC(=N)N)C(=O)N[C@@H](Cc1ccc(O)cc1)C(=O)N[C@@H](CN)C(=O)N[C@@H](CCC(C)C)C(N)=O (HELM PEPTIDE1{R.P.R.[Nva].Y.[NC[C@H](N[*:1])C(=O)[*:2]].[CC(C)CC[C@H](N[*:1])C(=O)[*:2]].[am]}$$$$V2.0) | 940 nM | 87% | 96% | inhibition [2]: 99%; Stability [5]: Unstable; inhibition [6]: 99%; metabolised at 0.5 h, 1000 µM [7]: 40%
CCC[C@H](NC(=O)[C@H](CCCNC(=N)N)NC(=O)[C@H](C)N(C)C(=O)[C@@H](N)CCCNC(=N)N)C(=O)N[C@@H](Cc1ccc(O)cc1)C(=O)N[C@@H](CN)C(=O)N[C@@H](CCC(C)C)C(N)=O (HELM PEPTIDE1{R.[meA].R.[Nva].Y.[NC[C@H](N[*:1])C(=O)[*:2]].[CC(C)CC[C@H](N[*:1])C(=O)[*:2]].[am]}$$$$V2.0) | 2030 nM | 77% | – | Stability [8]: Unstable; inhibition [6]: 95%; Stability [9]: Unstable
CCC[C@H](NC(=O)[C@H](CCCNC(=N)N)NC(=O)[C@@H]1CCCN1C(=O)[C@H](CCCNC(=N)N)NC)C(=O)N[C@@H](Cc1ccc(O)cc1)C(=O)N[C@@H](CN)C(=O)N[C@@H](CCC(C)C)C(N)=O (HELM PEPTIDE1{[meR].P.R.[Nva].Y.[NC[C@H](N[*:1])C(=O)[*:2]].[CC(C)CC[C@H](N[*:1])C(=O)[*:2]].[am]}$$$$V2.0) | 920 nM | 85% | – | inhibition [6]: 97%
